# In the library only some 1.5% were active in any assay of this set; here they are far more common.
# APJ antagonist: blocks the human apelin receptor APJ; P35414; CHO-K1 APJ beta-arrestin complementation, luminescence; inhibition, % at 20 µM; 330,000 compounds, 0.32% hits; AID 2521;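 active means inhibition above about 40% at 20 µM, limit read from the data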;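 further: cells challenged with 10 nM apelin-13 agonist together with compound; plate controls were apelin-13 plus DMSO wells for no effect and DMSO wells lacking apelin-13 for full effect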
# Target sequence (P35414 whole entry, looked up): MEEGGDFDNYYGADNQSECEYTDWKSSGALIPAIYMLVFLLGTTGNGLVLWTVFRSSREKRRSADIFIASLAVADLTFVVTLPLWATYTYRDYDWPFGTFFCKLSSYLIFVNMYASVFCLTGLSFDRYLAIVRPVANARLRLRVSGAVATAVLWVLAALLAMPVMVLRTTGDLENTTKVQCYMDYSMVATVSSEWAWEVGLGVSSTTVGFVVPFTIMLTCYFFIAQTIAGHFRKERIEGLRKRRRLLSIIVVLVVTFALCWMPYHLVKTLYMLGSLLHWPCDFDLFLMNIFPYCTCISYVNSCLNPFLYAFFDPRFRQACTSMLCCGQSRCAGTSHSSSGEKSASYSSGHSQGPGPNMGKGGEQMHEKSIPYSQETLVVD
# APJ ag: APJ receptor agonism; P35414; activation, % at 20 µM; CHO-K1 APJ PathHunter beta-arrestin, luminescence; 0% DMSO wells, 100% apelin; 330,000 compounds, 0.11% hits;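 active means activation more than six SD over the plate average, tested at 20 µM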;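 further: 0% = DMSO alone and 100% = apelin-13 at 10 nM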
#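 Assay system – PathHunter CHO-K1 APJ (AGTRL-1) beta-arrestin reporter cells · Compound – one dose, 20 µM compound, 1% DMSO · Timing – compound 90 min 25 °C, reagent 1 h · Measured by – luminescence from split beta-galactosidase complementation, Galacton Star/Emerald II substrate · Measure – beta-arrestin recruitment to APJ as agonist activity, luminescent signal · Benchmarks – DMSO vs Apelin-13 10 nM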
# CXCR6 inh: inhibitors of human CXCR6 receptor; inhibition, % at 20 µM; 360,000 compounds, 0.36% hits; CHO-K1 PathHunter CXCR6 beta-arrestin, luminescence; O00574; in the data active means inhibition above about 34%, passing the limit was not always enough;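 further: antagonist mode with CXCL16 agonist at 10 nM final; 0% = 10 nM CXCL16 with DMSO and 100% = unstimulated wells without agonist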
# CCR6 antag: blocks CCL20-driven beta-arrestin recruitment at human CCR6. inhibition, % at 20 µM. AID 493098. CHO-K1 CCR6 PathHunter beta-arrestin, luminescence, CCL20-stimulated. 340,000 compounds, 0.49% hits. P51684;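 active means compounds whose inhibition of the agonist-driven luminescence signal at 20 µM reaches about 50%, limit read from the data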;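 further: cells stimulated with CCL20 at 14 nM final; plate controls were DMSO with CCL20 for no effect and DMSO without agonist for full effect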
# EBI2 antag: blocks human EBI2 receptor beta-arrestin signaling; P32249; 360,000 compounds, 0.81% hits; inhibition, % at 5 µM; EBI2 beta-arrestin recruitment, luminescence, 7a,25-OHC stimulated; in the data active means inhibition above about 38%;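 further: enzyme fragment complementation signal reports receptor beta-arrestin coupling in cells; 0% = agonist plus DMSO wells and 100% = wells without agonist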
# APJ antag conf: APJ receptor antagonism confirmation; APJ beta-arrestin recruitment, luminescence, antagonist mode; shares compounds with APJ antagonist; inhibition, % at 20 µM; AID 2766; 950 compounds, 66% hits; in the data active means inhibition above about 50%
# CXCR6 confirm: confirmation of human CXCR6 receptor antagonists | shares compounds with CXCR6 inh | CHO-K1 CXCR6 PathHunter beta-arrestin, luminescence | inhibition, % at 20 µM | 700 compounds, 65% hits | AID 602409;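 active means mean inhibition over four retests above 40%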;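 further: receptor stimulated with 10 nM CXCL16 agonist; beta-galactosidase fragment complementation upon beta-arrestin recruitment to receptor; plate controls were CXCL16 plus DMSO for no effect and DMSO without CXCL16 for full effect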
# Active calls of the source: *; / = no result shown.
SMILES,APJ antagonist,APJ ag,CXCR6 inh,CCR6 antag,EBI2 antag,APJ antag conf,others
CN(C)c1ccc(-c2ccnc3c2CC(C)(C(=O)NCCc2ccccc2)O3)cc1 (centres undefined),/,/,-2.3,/,24.5,/,
COc1cc(/C=C2\CCC/C(=C\c3ccc(O)c(OC)c3)C2=O)ccc1O,40.2*,-7.6,30.6,48.5,3.4,80.0*,
COc1ccc2[nH]c3c(c2c1)CCN1C(=O)C(CC(=O)NCCc2ccccn2)C[C@H](C(=O)N2CCOCC2)[C@@]31CCC1CCCC1 (some centres undefined),/,/,1.2,10.5,-8.5,/,
Cc1ccc(S(=O)(=O)NCCC(=O)Nc2ccc(S(=O)(=O)NC(C)C)cc2)cc1,1.3,-1.5,2.8,17.1,-8.3,/,
Cc1c(Nc2cc(Cl)c3nonc3c2[N+](=O)[O-])c(=O)n(-c2ccccc2)n1C,83.1*,-6.6,88.2*,91.1*,60.9*,115.0*,CXCR6 confirm=104.7*
CCOc1ccc(-c2csc(/C(C#N)=C\c3ccc(O)c([N+](=O)[O-])c3)n2)cc1,49.6*,-4.9,39.3*,54.5*,0.9,60.6*,CXCR6 confirm=39.0
COc1cc(/C=C2/C(=O)N(c3ccc(C(=O)O)cc3)N=C2C)cc(OC)c1O,58.8*,-7.7,40.2*,68.7*,0.7,94.5*,
COc1ccc(Cl)cc1NC(=S)NC1CCCC1,5.1,-2.4,5.8,8.5,-15.0,/,
CC(C)(C)OC(=O)C[C@@H]1C/C=C\C[C@H](CC(=O)N(CCO)Cc2ccccc2)C(=O)NC[C@@H](c2ccccc2)OC1=O,54.2*,-8.6,56.1*,56.0*,23.2,100.2*,
CCC(C)c1ccc(O)c(NC(=S)NC(=O)c2cccs2)c1 (centres undefined),/,/,59.2*,/,23.5,/,CXCR6 confirm=63.6*
COc1cc(/C=C/c2ccc3cccc(O)c3n2)cc(OC)c1OC,49.0*,-10.6,71.6*,76.8*,61.6*,58.4*,CXCR6 confirm=84.8*
CCC(=O)OCCNc1cc(Sc2nc3ccccc3s2)c2nonc2c1[N+](=O)[O-],68.1*,-5.3,89.3*,109.0*,27.0,85.8*,CXCR6 confirm=100.9*
CCS(=O)(=O)c1ncc(Cl)c(C(=O)Nc2ccc(S(=O)(=O)N(C)c3ccccc3)cc2)n1,67.4*,-5.0,85.0*,94.4*,86.5*,102.2*,CXCR6 confirm=92.3*
CN(C)CCNC(=O)c1ccc2c(c1)N(Cc1ccc(F)cc1)CCS2,52.4*,-5.2,4.5,13.4,0.7,13.5,
COc1cc(/C=C/C(=O)CC(=O)/C=C/c2ccc(O)c(OC)c2)ccc1O,61.9*,-9.5,37.2,66.0*,14.3,92.7*,
O=C(CN(C(=O)c1csnn1)c1cccc2ccccc12)NCc1ccccc1,3.6,-1.5,-2.2,5.7,-2.1,/,
CCc1ccc(CN2CCC(n3nccc3NC(=O)c3cccc(F)c3)CC2)cc1,7.6,-4.5,-13.0,3.5,-11.8,/,
N#Cc1nc(-c2ccc(OCc3ccc(Cl)cc3)cc2)oc1N1CCC(C(N)=O)CC1,5.8,-1.5,2.0,11.2,-4.9,/,
CCOC(=O)CN1C(=O)S/C(=C/c2ccc(OC)c([N+](=O)[O-])c2)C1=O,9.5,1.0,8.7,15.0,2.0,/,
CC(Oc1ccc2ccc(=O)oc2c1)C(=O)NC1CCN(Cc2ccccc2)CC1 (centres undefined),-44.3,-1.4,-9.0,4.2,10.1,/,
Cc1cc(C)cc(NC(=O)C(NCC2CCCO2)c2ccccc2)c1 (centres undefined),-14.7,-3.3,60.2*,7.9,5.2,/,CXCR6 confirm=10.3
Cc1ccc(C(=O)Sc2cccccc2=O)cc1,85.1*,-8.6,83.5*,92.2*,66.8*,102.0*,
CCOc1ccc(Nc2ccc([N+](=O)[O-])c3nonc23)cc1,51.7*,-10.4,59.4*,55.8*,15.2,89.0*,CXCR6 confirm=42.9*
Cc1ccc(-c2csc(NC(=O)C3=COCCO3)n2)cc1,15.7,-0.6,0.0,-7.8,-0.4,/,
COc1ccccc1N1CCN(C(=O)c2cccc(C(=O)N3CCN(c4ccccc4OC)CC3)c2)CC1,-22.3,5.0,13.2,-2.5,-0.2,/,
COc1cccc(C(C(=O)NC(C)(C)C)N(C(=O)CCC(=O)Nc2cc(C)on2)C(C)C)c1OC (centres undefined),3.8,-2.5,46.9*,-5.7,-0.3,/,CXCR6 confirm=7.3

# Source: PubChem
